Ten compounds from ChEMBL document CHEMBL1158076, “Bioactive guaianolides from siyekucai (Ixeris chinensis)” (J Nat Prod, 2006) can be followed below.

Data set [1] relates to A549. Put plainly: Cytotoxicity against human A549 cells after 24 hrs by MTT method. It is filed as cell-based. The settings on record: A549, 24 h. The gist of the method:
(§1)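 A549 cells were exposed to serial dilutions for 24 h and viability was read by MTT, in triplicate cultures. Viability (%) = (experimental − background absorbance)/(control − background absorbance) × 100, and IC50 was derived from it.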

Data set [2] has as its system WI-38. Briefly: Cytotoxicity against human WI38 cells. It counts as functional, cell-based.
Data set [3] deals with A549. Briefly: Inhibition of ICAM1 induction in human A549 cells at <100 uM pretreated for 1 hr in presence of TNFalpha for 6 hrs. It counts as functional, cell-based.
Data set [4] concerns A549. Briefly: Inhibition of ICAM1 induction in human A549 cells <100 uM pretreated for 1 hr at in presence of IL1alpha for 6 hrs. It is filed as functional, cell-based.
Data set [5] is described as follows: Cytotoxicity against human Hep G2 cells. It counts as functional, cell-based. Particulars: HepG2.
Data set [6] concerns A549. Put plainly: Inhibition of ICAM1 induction in human A549 cells pretreated for 1 hr in presence of IL1alpha for 6 hrs. It is filed as functional, cell-based.
Data set [7] deals with A549. Briefly: Cytotoxicity against human A549 cells at <100 uM after 24 hrs by MTT method. It is filed as cell-based. Particulars: a549, 24 h. The method, boiled down: as §1
For orientation: Formazan colour is commonly taken as a measure of viable cells.

In data set [8] the test system is A549. Briefly: Inhibition of ICAM1 induction in human A549 cells pretreated for 1 hr in presence of TNFalpha for 6 hrs. It is filed as functional, cell-based.
In data set [9] the test system is WI-38 VA13. Put plainly: Cytotoxicity against human VA13 cells. It is filed as functional, cell-based.
In data set [10] the test system is A549. Put plainly: Inhibition of ICAM1 induction in human A549 cells in presence of IL1alpha. It counts as functional, cell-based.

Each structure is given as a SMILES string. Counter-ions that a name gives are not always drawn. Activity calls are given as the source filed them. The calls are words filed in the database; no cut-off is given here. Some results are limits rather than exact numbers.

For `C=C1[C@@H]2[C@H]3OC(=O)C(=C)[C@@H]3CC[C@@](C)(O)[C@@H]2C[C@@H]1O[C@@H]1O[C@H](COC(=O)Cc2ccc(O)cc2)[C@@H](O)[C@H](O)[C@H]1OC(=O)Cc1ccc(O)cc1` [CHINENSIOLIDE E], the IC50 (as a rule, the concentration at which inhibition is half-maximal) is above 100 µM in [1]; 23 µM in [2]; 140 µM in data set [5]; above 100 µM in data set [6]; above 100 µM in data set [8]; 0.72 µM in data set [9]. The outcome in data set [3] and in data set [4] was inactive. Besides, the Activity entry in data set [7] is listed as “Non-toxic”.

As to `C=C1C(=O)O[C@@H]2[C@H]3C(=C)[C@@H](O[C@@H]4O[C@H](COC(=O)Cc5ccc(O)cc5)[C@@H](O)[C@H](O)[C@H]4O)C[C@H]3C(=C)C[C@@H](OC(=O)Cc3ccc(O)cc3)[C@@H]12` [IXEROCHINOSIDE], the IC50 in data set [1], in data set [6] and in [8] was above 100 µM in each case. In addition, the result in data set [3] and in [4] was inactive. The Activity result in [7] is on record as “Non-toxic”.

Take `CC1=C2[C@H]3OC(=O)[C@@H](C)[C@@H]3CC[C@@](C)(O)[C@@H]2CC1=O`: the concentration for half-maximal inhibition (IC50) in data set [1] was above 100 µM; in data set [2], 25 µM; in data set [5] it was 230 µM; in [6], above 100 µM; in data set [8], above 100 µM; in data set [9], 130 µM. Further, the result in [3] and in data set [4] was inactive. For the same compound, in data set [7], the Activity entry is “Non-toxic”.

Consider `C=C1C(=O)C[C@@H]2[C@H]1[C@H]1OC(=O)C(=C)[C@@H]1CC[C@@]2(C)O`, for which the figures for the IC50 in data set [1], in data set [6] and in data set [8] were 64.9 µM, 10.9 µM and 11.4 µM, respectively.

For the compound `C=C1C(=O)O[C@@H]2C3=C(C)C(=O)C[C@H]3[C@](C)(O)CC[C@@H]12`, the IC50 in data set [1] was above 100 µM; in [2], 24 µM; in data set [10], 20.9 µM; in [5], 23 µM; in data set [9], 22 µM.

For the compound `C=C1C(=O)O[C@@H]2[C@H]3[C@H](C)C(=O)C[C@H]3[C@](C)(O)CC[C@@H]12`, the IC50 in [1] was above 100 µM; in data set [2], 25 µM; in data set [5], 22 µM; in data set [6], 16.4 µM; in data set [8], 16.8 µM; in data set [9], 27 µM.

`C=C1C(=O)O[C@@H]2[C@H]3C(CO)=CC(=O)C3=C(C)CC[C@@H]12`: the IC50 was above 100 µM in [1]; 2.7 µM in data set [2]; 25 µM in data set [5]; 16.1 µM in data set [6]; 20.1 µM in [8]; 8.5 µM in [9].

As to `C[C@@H]1C(=O)O[C@H]2[C@H]1CC[C@@](C)(O)[C@@H]1CC(=O)[C@@H](C)[C@H]21`, the values for the IC50 in data set [2], in [5] and in [9] were 32 µM, 230 µM and 160 µM, respectively.

`CC(=O)O[C@H]1C(=O)[C@@]2(C)[C@H]([C@H](OC(=O)c3ccccc3)[C@]3(O)C[C@H](OC(=O)[C@H](O)[C@@H](NC(=O)c4ccccc4)c4ccccc4)C(C)=C1C3(C)C)[C@]1(OC(C)=O)CO[C@@H]1C[C@@H]2O` [PACLITAXEL] had an IC50 in data set [2] of 0.04 µM.

On to `COc1cccc2c1C(=O)c1c(O)c3c(c(O)c1C2=O)C[C@@](O)(C(=O)CO)C[C@@H]3O[C@H]1C[C@H](N)[C@H](O)[C@H](C)O1` [DOXORUBICIN HYDROCHLORIDE], for which the IC50 amounted to 0.7 µM in [2] and 0.4 µM in data set [9].
